Laboratory results from ChEMBL document CHEMBL4699573, “Design, Synthesis, and Pharmacological Evaluation of Analogues Derived from the PLEV Tetrapeptide as Protein-Protein Interaction Modulators of Voltage-Gated Sodium Channel 1.6” (J Med Chem, 2020).
Residues, ends and D or L forms follow the SMILES beside them. *: point of attachment. Adamantane1carbonyl = O=C(C12CC3CC(CC(C3)C1)C2)*; OtBu = CC(C)(C)O*

Key:
[1] = Modulation of recombinant human FGF141b (1 to 252 residues)-recombinant human Nav1.6 C-terminal tail (1763 to 1976 residues) protein-protein interaction expressed in HEK293 cells measured at 2 mins interval for 20 mins by split-luciferase complementation assay; assay type: cell-based
Outline: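 Double-stable HEK293 line expressing CLuc-FGF14 and CD4-Nav1.6-C-tail-NLuc, kept on G418 and puromycin. Cells seeded for 24 h, then given compound for 1 h in serum-free, phenol red-free DMEM/F12 with a final 0.5% DMSO: 50 μM for screening, 0.25–100 μM over eight concentrations for dose-response; n = 4. D-luciferin added and read every 2 min for 20 min at 37 °C. Peak luminescence expressed as percent of per-plate DMSO mean (n = 32). IC50 from four-parameter nonlinear fit. At least 3 experiments.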

[2] = target: T1, Sodium channel protein type 8 subunit alpha (Homo sapiens, UniProt Q9UQD0); assay: Binding affinity to human recombinant Nav1.6 C-terminal domain expressed in Escherichia coli BL21 assessed as assessed as induction of protein denaturation by measuring change in melting temperature at 10 uM by fluorescent dye based thermal shift assay; settings: filed as modulator, dose 50.0 µM
T1 sequence (Q9UQD0 whole entry, looked up, the tested form may be a part): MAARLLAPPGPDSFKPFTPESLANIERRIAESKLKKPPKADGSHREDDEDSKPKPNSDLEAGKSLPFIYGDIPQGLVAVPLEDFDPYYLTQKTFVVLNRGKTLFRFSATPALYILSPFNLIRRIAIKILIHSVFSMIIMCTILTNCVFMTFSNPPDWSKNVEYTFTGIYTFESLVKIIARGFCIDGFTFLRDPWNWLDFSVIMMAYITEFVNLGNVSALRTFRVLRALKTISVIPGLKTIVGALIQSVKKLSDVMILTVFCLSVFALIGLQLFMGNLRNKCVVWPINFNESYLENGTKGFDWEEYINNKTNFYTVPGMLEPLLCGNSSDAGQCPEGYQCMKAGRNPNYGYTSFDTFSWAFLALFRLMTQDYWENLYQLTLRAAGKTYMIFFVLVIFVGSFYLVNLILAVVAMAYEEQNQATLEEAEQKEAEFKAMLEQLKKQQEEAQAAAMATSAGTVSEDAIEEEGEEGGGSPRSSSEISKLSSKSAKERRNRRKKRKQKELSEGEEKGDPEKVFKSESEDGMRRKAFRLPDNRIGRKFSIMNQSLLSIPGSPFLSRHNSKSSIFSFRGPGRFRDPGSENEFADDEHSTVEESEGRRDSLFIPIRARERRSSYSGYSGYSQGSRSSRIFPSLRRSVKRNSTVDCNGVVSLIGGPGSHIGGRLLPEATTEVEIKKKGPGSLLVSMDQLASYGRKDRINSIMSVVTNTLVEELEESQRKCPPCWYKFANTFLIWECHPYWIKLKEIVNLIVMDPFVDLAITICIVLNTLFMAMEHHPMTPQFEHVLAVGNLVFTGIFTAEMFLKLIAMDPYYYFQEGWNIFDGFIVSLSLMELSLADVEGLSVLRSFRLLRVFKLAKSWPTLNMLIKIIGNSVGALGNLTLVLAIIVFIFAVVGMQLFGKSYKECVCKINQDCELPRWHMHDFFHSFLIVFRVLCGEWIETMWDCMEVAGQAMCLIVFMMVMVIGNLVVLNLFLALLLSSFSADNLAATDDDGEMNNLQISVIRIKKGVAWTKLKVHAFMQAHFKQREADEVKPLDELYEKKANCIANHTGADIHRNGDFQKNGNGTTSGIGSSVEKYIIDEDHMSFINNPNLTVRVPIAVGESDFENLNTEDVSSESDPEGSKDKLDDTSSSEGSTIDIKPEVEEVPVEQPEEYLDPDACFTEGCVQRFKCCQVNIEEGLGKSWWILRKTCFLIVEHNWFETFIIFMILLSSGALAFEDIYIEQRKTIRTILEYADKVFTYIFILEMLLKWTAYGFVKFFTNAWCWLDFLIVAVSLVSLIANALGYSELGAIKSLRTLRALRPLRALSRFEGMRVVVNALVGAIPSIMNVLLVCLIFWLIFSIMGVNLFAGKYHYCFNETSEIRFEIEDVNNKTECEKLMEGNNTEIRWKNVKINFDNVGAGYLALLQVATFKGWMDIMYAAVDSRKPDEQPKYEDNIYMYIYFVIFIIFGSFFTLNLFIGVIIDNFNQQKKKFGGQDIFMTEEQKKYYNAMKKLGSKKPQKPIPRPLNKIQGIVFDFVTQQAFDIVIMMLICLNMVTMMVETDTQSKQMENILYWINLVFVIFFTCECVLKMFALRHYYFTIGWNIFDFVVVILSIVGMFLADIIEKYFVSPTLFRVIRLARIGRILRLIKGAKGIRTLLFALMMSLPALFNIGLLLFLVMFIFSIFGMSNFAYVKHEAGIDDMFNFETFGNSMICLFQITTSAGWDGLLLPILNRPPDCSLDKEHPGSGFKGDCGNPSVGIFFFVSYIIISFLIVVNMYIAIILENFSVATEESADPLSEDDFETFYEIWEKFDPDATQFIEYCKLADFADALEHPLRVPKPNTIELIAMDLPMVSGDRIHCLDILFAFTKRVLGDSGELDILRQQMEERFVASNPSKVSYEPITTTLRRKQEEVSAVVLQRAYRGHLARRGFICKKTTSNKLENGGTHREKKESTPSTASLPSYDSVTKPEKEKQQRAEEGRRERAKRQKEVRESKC

[3] = target: T1, Sodium channel protein type 8 subunit alpha; assay: Binding affinity to human recombinant Nav1.6 C-terminal domain expressed in Escherichia coli BL21 assessed as dissociation rate constant by SPR analysis; settings: filed as modulator
Outline: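 Biacore T100 runs with FGF14 (17,896 RU) or Nav1.6 C-tail (6,800 RU) amine-coupled on CM5 at pH 5.5. Compounds at 0.195–200 μM in PBS, 0.005% Tween-20, 2% DMSO; 50 μL/min at 25 °C. 120 s association, 150 s dissociation, DMSO calibration, blank subtraction. Rates from a Langmuir 1:1 fit; KD averages the kinetic and steady-state values. At least duplicate experiments.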

[4] = target: T2, Fibroblast growth factor 14/SCN8A (Homo sapiens) (UniProt Q9UQD0+Q92915); assay: Modulation of human recombinant FGF14-Nav1.6 C-terminal domain expressed in Escherichia coli BL21 (DE3) protein-protein interaction assessed as association rate constant by SPR analysis (reference value: 2.18X10^4 +/- 1.6X10^2 /M/s); settings: filed as modulator
T2 sequence (Q92915 whole entry, looked up, the tested form may be a part): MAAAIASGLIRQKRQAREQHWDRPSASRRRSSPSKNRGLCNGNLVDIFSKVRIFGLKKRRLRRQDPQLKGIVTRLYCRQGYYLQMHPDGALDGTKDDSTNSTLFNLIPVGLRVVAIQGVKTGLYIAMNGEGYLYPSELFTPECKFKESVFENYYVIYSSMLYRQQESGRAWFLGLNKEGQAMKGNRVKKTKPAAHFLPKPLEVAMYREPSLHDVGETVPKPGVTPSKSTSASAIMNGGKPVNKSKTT
T2 sequence (Q9UQD0 whole entry, looked up, the tested form may be a part): as the sequence (Q9UQD0 whole entry, looked up, the tested form may be a part) above
Outline: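 FGF14 at 15.6–1500 nM, premixed with 10 μM compound or DMSO, flowed over CM5-bound Nav1.6 C-terminal tail (934 RU). Final 2.1% DMSO, 25 °C, 50 μL/min, 120 s association and 150 s dissociation. Blank-subtracted sensorgrams fitted to a Langmuir 1:1 model.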

[5] = target: T1, Sodium channel protein type 8 subunit alpha; assay: Modulation of recombinant human Nav1.6 C-terminal tail (1763 to 1976 residues) expressed in HEK293 cells assessed as half activation voltage at 10 uM incubated for 30 mins by whole cell patch clamp electrophysiology assay (reference value: -25.4 +/- 1 mV); assay type: cell-based
Outline: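 Stable HEK-Nav1.6 cells without FGF14, incubated at least 30 min in extracellular solution (mM: 140 NaCl, 3 KCl, 1 MgCl2, 1 CaCl2, 10 HEPES, 10 glucose, pH 7.3) with compound (10 or 30 μM) or 0.1% DMSO. Whole-cell recording with Cs-methanesulfonate/EGTA/NaCl/HEPES pipette solution, 70–80% compensation. Steps −100 to +60 mV; tau measured at −10 mV. Student's t-test.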

[6] = target: T1, Sodium channel protein type 8 subunit alpha; assay: Modulation of recombinant human Nav1.6 C-terminal tail (1763 to 1976 residues) expressed in HEK293 cells assessed as long-term inactivation at depolarization cycle 3 at 10 uM incubated for 30 mins by whole cell patch clamp electrophysiology assay (reference value: 0.76 +/- 0.05); assay type: cell-based; settings: filed as modulator
[7] = target: T1, Sodium channel protein type 8 subunit alpha; assay: (§1) Modulation of recombinant human Nav1.6 C-terminal tail (1763 to 1976 residues) expressed in HEK293 cells assessed as long-term inactivation at depolarization cycle 4 at 10 uM incubated for 30 mins by whole cell patch clamp electrophysiology assay (reference value: 0.75 +/- 0.05); assay type: cell-based; settings: filed as modulator
[8] = target: T2, Fibroblast growth factor 14/SCN8A (Homo sapiens); assay: (§2) Modulation of recombinant human Nav1.6 C-terminal tail (1763 to 1976 residues)-FGF14 (64 to 252 residues) protein-protein interaction expressed in HEK293 cells assessed as steady state half inactivation voltage at 10 uM incubated for 30 mins by whole cell patch clamp electrophysiology assay (reference value: -55.1 +/- 2 mV); assay type: cell-based
Outline: (§3)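 HEK-Nav1.6 cells transiently transfected with FGF14 using Lipofectamine 2000, then exposed at least 30 min to 10 μM compound or 0.1% DMSO in the pH 7.3 HEPES extracellular solution. Whole-cell patch clamp with Cs-methanesulfonate internal solution, 70–80% capacitance and series-resistance compensation. Test steps from −100 to +60 mV. Student's t-test used.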

[9] = target: T2, Fibroblast growth factor 14/SCN8A (Homo sapiens); assay: as §2, with “long-term” for “steady state half”, “at depolarization cycle 2” for “voltage”, “by” for “by whole”, “1” for “-55.1”, “0.02)” for “2 mV)”; assay type: cell-based; settings: filed as modulator; outline: as §3
[10] = target: T2, Fibroblast growth factor 14/SCN8A (Homo sapiens); assay: as §1, with “residues) -FGF14 (64 to 252 residues) protein-protein interaction” for “residues)”, “by” for “by whole”, “0.98” for “0.75”, “0.06)” for “0.05)”; assay type: cell-based; settings: filed as modulator
HEK293 = assay: Cytotoxicity against HEK293 cells assessed as reduction in cell viability measured after 18 hrs by celltiter-blue assay; settings: human, hek293, 18 h

With COC(=O)[C@@H](NC(=O)[C@H](CCC(=O)OC(C)(C)C)NC(=O)[C@H](CC(C)C)NC(=O)[C@@H]1CCCN1C(=O)C12CC3CC(CC(C3)C1)C2)C(C)C (Adamantane1carbonyl-PLE(OtBu)V-OMe) the IC50 [1] was 20.4 µM, the ΔTm [2] was -4.64 °C and the K [3] was 3.57 10^-3/s. The K [4] was 5.88 10^6/M/s, the Activity [5] was -16.9 mV and the Activity [6] was 0.76. For the same molecule, the Activity [7] was 0.7, the Activity [8] was -65.6 mV and the Activity [9] was 0.86. The Activity [10] was 0.75 and the Activity (HEK293) was “Non-Toxic”.
